Results reported in ChEMBL document CHEMBL1914423, “New imidazo[2,1-b]thiazole derivatives: synthesis, in vitro anticancer evaluation, and in silico studies” (Eur J Med Chem, 2011).

Assay: Antiproliferative activity against human A375P cells after 48 hrs by MTT assay
Format: functional, cell-based
How it was run: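 A375P cells in DMEM with 10% FBS at 37 °C, 5% CO2. Seeded at 5×10³ cells/well, held 24 h, then treated with 12-point 3-fold serial dilutions for 48 h. Viability by MTT reduction. IC50 values are means of triplicate experiments.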

| SMILES | IC50 [µM] |
| --- | --- |
| COc1cccc(-c2nc3sccn3c2-c2ccnc(NCCNC(=O)Nc3cc(C(F)(F)F)cc(C(F)(F)F)c3)n2)c1 | 4.3 |
| CNC(=O)c1cc(Oc2ccc(NC(=O)Nc3ccc(Cl)c(C(F)(F)F)c3)cc2)ccn1 [SORAFENIB] | 5.6 |
